Measurements of several laboratories.
Protocols differ between the studies behind these lines.
Organism: Escherichia coli
Observed: microbial growth

| Compound | technique | cell line | strain | time | MIC |
| --- | --- | --- | --- | --- | --- |
| CC(O)CSc1nnc(-c2cc3ccccc3o2)n1-c1ccccc1 (stereo not drawn) | – | – | – | – | 10000 µg/mL |
| Cc1[nH]c(C(=O)Nc2ccc(-c3n[nH]c(=O)o3)cc2N2CCC[C@H](N)C2)c(Cl)c1Cl.Cl | broth dilution | – | ATCC25922 | – | 16 µg/mL |
| Nc1ccccc1OC(=O)C=Cc1ccc(O)c(O)c1 | broth dilution | – | ATCC25922 | – | 8 µg/mL |
| Cc1nn(-c2ccccc2)c2c1C(c1c[nH]c3ccccc13)N(C(=O)c1ccncc1)N2 (stereo not drawn) | – | – | MTCC739 | 24 h | > 100 µg/mL |
| CC(C)(C)OC(=O)N[C@H]1CCN(c2cc(C(=O)NCC(=O)O)ccc2NC(=O)c2cc(Br)c(Br)[nH]2)C1 | broth dilution | – | ATCC25922 | – | > 32 µg/mL |
| O=C(C=Cc1ccc(O)c(O)c1)OCc1ccccc1 | broth dilution | – | ATCC25922 | – | 8 µg/mL |
| Cc1[nH]c(C(=O)Nc2ccc(C(=O)NCC(=O)O)cc2N2CC[C@H](NC(=O)OC(C)(C)C)C2)c(Cl)c1Cl | broth dilution | – | ATCC25922 | – | > 32 µg/mL |
| CN(C)[C@@H]1C(O)=C(C(N)=O)C(=O)[C@@]2(O)C(O)=C3C(=O)c4c(O)cccc4[C@@](C)(O)[C@H]3C[C@@H]12 | broth dilution | – | ATCC25922 | – | 16 µg/mL |
| C[C@H]1[C@H](NC(=O)/C(=N\OC(C)(C)C(=O)O)c2csc(N)n2)C(=O)N1S(=O)(=O)O | broth dilution | – | – | – | ≤ 0.06 µg/mL |
| CC(C)(O/N=C(\C(=O)N[C@@H]1C(=O)N2C(C(=O)[O-])=C(C[n+]3ccccc3)CS[C@H]12)c1csc(N)n1)C(=O)O | broth dilution | – | ATCC25922 | 20 h | < 0.5 µg/mL |
| CC(O)CSc1nnc(-c2ccccc2)n1-c1ccccc1 (stereo not drawn) | – | – | – | – | 11000 µg/mL |
| O=C(O)c1cn(C2CC2)c2cc(N3CCNCC3)c(F)cc2c1=O | – | K12 | MG1655 | – | 2 µM |
| NCC[C@H](O)C(=O)N[C@@H]1C[C@H](N)[C@@H](O[C@H]2O[C@H](CN)[C@@H](O)[C@H](O)[C@H]2O)[C@H](O)[C@H]1O[C@H]1O[C@H](CO)[C@@H](O)[C@H](N)[C@H]1O | broth dilution | – | – | – | ≤ 1 µg/mL |
| O=C(N[C@H](CO)[C@H](O)c1ccc([N+](=O)[O-])cc1)C(Cl)Cl | – | – | – | 24 h | 2.5 to 5 µM |
| CO/N=C(\C(=O)N[C@@H]1C(=O)N2C(C(=O)O)=C(CSc3nc(=O)c(O)nn3C)CS[C@H]12)c1csc(N)n1 | broth dilution | – | – | – | ≤ 0.5 µg/mL |
| Cc1[nH]c(C(=O)Nc2ccc(C(=O)NCC(=O)O)cc2N2CCN(C(=O)OC(C)(C)C)CC2)c(Cl)c1Cl | broth dilution | – | ATCC25922 | – | > 32 µg/mL |
| O=C(C=Cc1ccc(O)c(O)c1)Oc1ccccc1 | broth dilution | – | ATCC25922 | – | 8 µg/mL |
| C[C@H]1COc2c(N3CCN(C)CC3)c(F)cc3c(=O)c(C(=O)O)cn1c23 | – | – | BW25113 | – | 0.16 µg/mL |
| Cc1nn(-c2ccccc2)c2c1C(c1cncs1)N(C(=O)c1ccncc1)N2 (stereo not drawn) | – | – | MTCC739 | 24 h | 64 µg/mL |
| Cc1[nH]c(C(=O)Nc2ccc(C(=O)NCC(=O)O)cc2N2CC[C@H](N)C2)c(Cl)c1Cl.Cl | broth dilution | – | ATCC25922 | – | > 32 µg/mL |
| Cc1nn(-c2ccccc2)c2c1C(c1ccc(O)cc1)N(C(=O)c1ccncc1)N2 (stereo not drawn) | – | – | MTCC739 | 24 h | 16 µg/mL |
| CC1(C)S[C@@H]2[C@H](NC(=O)[C@H](N)c3ccccc3)C(=O)N2[C@H]1C(=O)O | – | – | – | 24 h | 5 to 10 µM |
| Cc1[nH]c(C(=O)Nc2ccc(C(=O)NCC(=O)O)cc2N2CCNCC2)c(Cl)c1Cl.Cl | broth dilution | – | ATCC25922 | – | > 32 µg/mL |
| CC(O)CSc1nnc(-c2cc3c(ccc4ccccc43)o2)n1-c1ccccc1 (stereo not drawn) | – | – | – | – | 16000 µg/mL |
| C[C@@H](O)[C@H]1C(=O)N2C(C(=O)O)=C(S[C@@H]3CN[C@H](C(=O)Nc4cccc(C(=O)O)c4)C3)[C@H](C)[C@H]12 | broth dilution | – | – | – | ≤ 0.125 µg/mL |
| COc1ccc(C2c3c(C)nn(-c4ccccc4)c3NN2C(=O)c2ccncc2)cc1 (stereo not drawn) | – | – | MTCC739 | 24 h | 32 µg/mL |
| Cl.N[C@@H]1CCN(c2cc(C(=O)NCC(=O)O)ccc2NC(=O)c2cc(Br)c(Br)[nH]2)C1 | broth dilution | – | ATCC25922 | – | > 32 µg/mL |
| C[C@@H](O)[C@H]1C(=O)N2C(C(=O)O)=C(SCCNC=N)C[C@H]12 | broth dilution | – | – | – | ≤ 0.06 µg/mL |
| Cc1[nH]c(C(=O)Nc2ccc(-c3n[nH]c(=O)o3)cc2N2CC[C@H](N)C2)c(Cl)c1Cl.Cl | broth dilution | – | ATCC25922 | – | 8 µg/mL |
| CC(C)NCC(COc1cccc2ccccc12)OC(=O)C=Cc1ccc(O)c(O)c1 (stereo not drawn) | broth dilution | – | ATCC25922 | – | 64 µg/mL |
